Experimental data gathered from unrelated publications.
Compare with care: the assays were run in different laboratories.
Target: Calcium/calmodulin-dependent protein kinase type II subunit delta (CAMK2D, Homo sapiens, UniProt Q13557)

SMILES | effect on | mode | method | cell line | tested at | endpoint | value
O=C1NC(c2ccccn2)Sc2ccccc21 (stereo not drawn) | cell-free assay |  | competition with immobilised ligand |  | 1 µM | remaining binding | 75%
C[C@@H]1CCN(C(=O)CC#N)C[C@@H]1N(C)c1ncnc2[nH]ccc12 | cell-free assay |  |  |  | 0.5 µM | remaining signal | 98.2%
CCCOc1ccc(OC)c(F)c1C(=O)c1ccc(C(=O)N[C@@H]2CNC[C@H]2NC(=O)c2ccc3[nH]ncc3c2)cc1 | enzyme activity | inhibitor |  |  | 10 µM | remaining activity | 53%
Cc1cc(NC(=O)c2cccc3cc(-c4cccc5[nH]nc(N)c45)ccc23)ccc1F | enzyme activity | inhibitor |  |  | 0.1 µM | activity vs control | 102%
Cc1c(NC(=O)c2cc(C(N)=O)nc3cc(F)ccc23)c(C(F)(F)F)nn1Cc1ccc(C#N)cc1 | cell-free assay |  | competition with immobilised ligand |  | 1 µM | remaining binding | 90%
CC/C(=N\NC(=O)NCc1cccc(O)c1)c1ccc(O)c(C)c1O | enzyme activity | inhibitor |  |  | 0.1 µM | inhibition | -4.9%
Cc1sc(C(=O)NC2COC2)cc1-n1cc(NC(=O)Nc2c(F)cccc2Cl)cn1 | enzyme activity | inhibitor |  |  | 10 µM | remaining activity | 91.3%
O=C(O)[C@@H]1[C@@H](Cn2nnc3ccccc3c2=O)CC[C@H]1C(=O)c1ccc(OCCC2CCOCC2)cc1 | cell-free assay |  | competition with immobilised ligand |  | 1 µM | remaining binding | 100%
CCN1CCN(Cc2ccc(NC(=O)c3ccc(C)c(Oc4ccnc5[nH]ccc45)c3)cc2C(F)(F)F)CC1 | target engagement in cells | inhibitor | chemoproteomics | Huh-7 | 1 µM | inhibition | -12%
CCN(CC)CCNC(=O)c1c(C)[nH]c(/C=C2\C(=O)Nc3ccc(F)cc32)c1C | enzyme activity | inhibitor |  |  | 0.3 µM | inhibition | 92%
CNCc1ccccc1-c1csc([C@H](C)Nc2nc(C)nc3cc(OC)c(OC)cc23)c1 | cell-free assay |  | competition with immobilised ligand |  | 1 µM | remaining binding | 97%
Cc1cnc(NC2CCOCC2)nc1-n1cnc(C(=O)NC(CN)c2cc(F)cc(Cl)c2)c1 (stereo not drawn) | enzyme activity | inhibitor | radiometric |  | 1 µM | remaining activity | 91%
CC(C)(C)c1nc2c(s1)c1nc(N)ncc1c1ccc(NS(=O)(=O)c3c(F)cccc3F)c(F)c12 | enzyme activity | inhibitor | radiometric |  | 1 µM | remaining activity | 96%
O=C(Nc1cnn(-c2csc(C(=O)NC3COC3)c2)c1)Nc1c(F)cccc1Cl | enzyme activity | inhibitor |  |  | 5 µM | remaining activity | 93.5%
CC(C)(O)[C@H]1CC[C@H](Nc2ccc3ncc(-c4cccc(C(F)(F)F)c4)n3n2)CC1 | enzyme activity | inhibitor |  |  | 1 µM | remaining activity | 81.8%
NS(=O)(=O)c1cc(NC(=O)Cc2ccccc2)ccc1Oc1cccc(Cl)c1 | cell-free assay |  | competition with immobilised ligand |  | 1 µM | remaining binding | 97%
CNC(=O)c1cc(Oc2ccc(NC(=O)Nc3ccc(Cl)c(C(F)(F)F)c3)cc2)ccn1 | enzyme activity | inhibitor |  |  | 0.3 µM | inhibition | 56%
O=C(NS(=O)(=O)c1ccc(NCC2CCOCC2)c([N+](=O)[O-])c1)c1ccc(N2CCN(Cc3ccc(C(F)(F)F)cc3-c3ccc(Cl)cc3)CC2)cc1Oc1cnc2[nH]ccc2c1 | cell-free assay |  | competition with immobilised ligand |  | 1 µM | remaining binding | 100%
N#CCCc1ccc2c(c1)-c1[nH]c3ccc([N+](=O)[O-])cc3c1CC(=O)N2 | cell-free assay |  |  |  | 0.5 µM | remaining signal | 57.8%
COc1cc2ncnc(Nc3ccc(Oc4ccccc4)c(C)c3C)c2cc1OC | enzyme activity | inhibitor |  |  | 1 µM | inhibition | 2%
C[S+]([O-])c1ccc(-c2nc(-c3ccncc3)c(-c3ccc(F)cc3)[nH]2)cc1 (stereo not drawn) | cell-free assay |  |  |  | 0.5 µM | remaining signal | 103%
Cc1ccc(Nc2nccc(N(C)c3ccc4c(C)n(C)nc4c3)n2)cc1S(N)(=O)=O | enzyme activity | inhibitor |  |  | 0.3 µM | inhibition | 63%
O=C(NCc1ncc(C(F)(F)F)cc1Cl)c1ccc2c(c1)C1(CCS(=O)(=O)CC1)[C@H](C1CC1)N2S(=O)(=O)c1ccc(F)cc1 | cell-free assay |  | competition with immobilised ligand |  | 1 µM | remaining binding | 100%
CCN(CC)c1ccc(C2=NNC(=O)CC2C)cc1[N+](=O)[O-] (stereo not drawn) | enzyme activity | inhibitor |  |  | 10 µM | remaining activity | 104%
COc1ccc2c(c1)O[C@H](c1ccc(OC)c(OC)c1)C[C@@H]2NC(=O)C1(c2ccc3c(c2)OC(F)(F)O3)CC1 | cell-free assay |  | competition with immobilised ligand |  | 1 µM | remaining binding | 100%
Cc1ccc(C(=O)Nc2ccc(CN3CCN(C)CC3)c(C(F)(F)F)c2)cc1C#Cc1cnc2cccnn12 | enzyme activity |  |  |  | 23.5 nM | remaining activity | 96%
COc1cccc2c(NCc3ccccc3)nc(-n3c(N)nc4ccccc43)nc12 | target engagement in cells | inhibitor | chemoproteomics |  | 20 mM | inhibition | -14.3%
